Legend:
[1] = biological target: 5-hydroxytryptamine receptor 1B (Homo sapiens, UniProt P28222); experiment: In vitro binding affinity against cloned mammalian 5-hydroxytryptamine 1D receptor beta expressed in CHO cells, by using [3H]5-HT as radioligand; assay type: cell-based
Summary of the method: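 Membranes from CHO cells stably expressing the cloned receptor, made by mechanical disruption in ice-cold Tris/EDTA/EGTA pH 7.4 and differential centrifugation. [3H]serotonin at 1.7 nM in 50 mM Tris, 5 mM MgCl2, 0.1% ascorbic acid, pH 7.4. 11 drug concentrations in duplicate, 1 h at room temperature protected from light, then filtration. Excess serotonin defines nonspecific binding. One-site IC50 fit, Ki by Cheng-Prusoff.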

[2] = biological target: D(3) dopamine receptor (Rattus norvegicus) (UniProt P19020); experiment: The compound was tested in vitro for binding affinity against cloned mammalian Dopamine receptor D3 expressed in CHO cells by, using [3H]-spiperone as radioligand; assay type: cell-based; details: concentration not given here
Chain of D(3) dopamine receptor (Rattus norvegicus) (P19020 whole entry): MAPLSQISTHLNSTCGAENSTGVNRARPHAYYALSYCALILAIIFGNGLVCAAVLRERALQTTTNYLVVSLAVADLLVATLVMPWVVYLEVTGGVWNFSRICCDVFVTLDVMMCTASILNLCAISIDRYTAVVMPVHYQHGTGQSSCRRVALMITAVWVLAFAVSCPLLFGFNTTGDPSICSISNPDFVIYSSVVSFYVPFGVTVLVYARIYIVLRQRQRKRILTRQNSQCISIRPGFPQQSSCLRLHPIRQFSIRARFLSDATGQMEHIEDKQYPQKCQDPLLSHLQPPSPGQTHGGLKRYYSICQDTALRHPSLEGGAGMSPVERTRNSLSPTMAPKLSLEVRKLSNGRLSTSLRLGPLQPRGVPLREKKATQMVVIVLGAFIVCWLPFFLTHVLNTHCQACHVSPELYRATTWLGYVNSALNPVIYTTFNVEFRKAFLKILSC
Summary of the method: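 Cloned D3 receptor came from CHO cell membranes (20-60 μg protein). These were incubated 1 h at room temperature with [3H]spiperone (123 Ci/mmol, 0.5 nM) in 20 mM HEPES, 10 mM MgCl2, 150 mM NaCl, 1 mM EDTA, pH 7.4. Excess haloperidol defined nonspecific binding. There were 11 concentrations in duplicate. After filtration and scintillation counting, IC50 came from a one-site competition fit and Ki from Cheng-Prusoff.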

Chain of 5-hydroxytryptamine receptor 1B (P28222 whole entry): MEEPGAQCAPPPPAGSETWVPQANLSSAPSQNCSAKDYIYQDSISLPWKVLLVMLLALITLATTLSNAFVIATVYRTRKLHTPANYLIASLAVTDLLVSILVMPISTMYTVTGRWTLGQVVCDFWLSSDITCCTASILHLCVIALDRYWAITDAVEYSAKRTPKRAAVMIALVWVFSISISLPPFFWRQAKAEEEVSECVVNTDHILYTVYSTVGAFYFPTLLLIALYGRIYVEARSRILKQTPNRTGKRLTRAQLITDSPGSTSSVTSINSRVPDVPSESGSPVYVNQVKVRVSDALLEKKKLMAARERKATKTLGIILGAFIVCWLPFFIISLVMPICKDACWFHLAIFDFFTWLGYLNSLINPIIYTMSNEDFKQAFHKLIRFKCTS

Structure (SMILES): CN(C)[C@H]1CCc2ccc3[nH]ccc3c2C1
- Ki [1]: 1.69 µM
- inhibition [2]: < 45%
